Screening results (PubChem BioAssay)
The list is not random: actives were taken first. Their share in the collection is about 1%.
eIF2B yeast act – eIF2B (yeast) activity modulation. 27,000 compounds, 0.91% hits. S. cerevisiae eIF2B-epsilon R284H, GCN4-lacZ luminescence. AID 688. inhibition, % at 25 µM (by protocol);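 active means mutant luminescence inhibited past about 50% while wild type luminescence and mutant growth stay under set limits, limit read from the data; inconclusive means mutant versus wild type luminescence inhibition gap past a set limit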
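Material – yeast eIF2B-epsilon R284H mutant carrying GCN4–beta-galactosidase fusion · Medium – YPD yeast growth medium · Compound – one concentration, 25 µM, 0.25% DMSO · Times – 16 h at 30 °C exposure · Signal – Beta-Glo luminescence plus absorbance at 595 nm · Read-out – % inhibition of reporter signal and growth versus controls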
Yeast tox – Inhibits yeast growth, turbidity readout; AID 685; 30,000 compounds, 0.3% hits; growth inhibition, % at 25 µM (by protocol); S. cerevisiae wild-type growth, A595 turbidity, 16 h;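 active means mutant and wild-type yeast strains alike exhibit over 30% growth inhibition; inconclusive means a strain exceeds 50% while the second remains under 30%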;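 further: 0% = untreated cell controls and 100% = YPD media blanks without cells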
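Test system: Wild-type and eIF2Bepsilon-R284H mutant S. cerevisiae, screened separately | Dosing: Single 25 µM compound dose in 0.2% DMSO | Schedule: 16 h compound exposure during growth at 30 °C | Detection: A595 turbidity | Evaluation: Growth inhibition (%) versus cell controls and blanks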
Active calls of the source: *; ? = inconclusive; · = not tested or not shown.

SMILES	eIF2B yeast act	Yeast tox
Cc1ccccc1-n1nc2c(c1NC(=O)c1c(-c3ccccc3Cl)noc1C)CSC2	17	11
Cn1c(=O)c2cc(S(=O)(=O)NCCC(=O)NCCc3ccc(Cl)cc3)ccc2n(C)c1=O	28	30
CCNC(=O)CC1C(=O)N(c2ccccc2)C(=O)N1CCc1ccc(OC)cc1 (stereo not given)	14	5
CC(C)NC(=O)CCNS(=O)(=O)c1ccc(Br)cc1	83*	-9
COc1ccc(-c2nnn(CC(=O)N(Cc3cccs3)C(C)C(=O)NCCC(C)C)n2)cc1OC (stereo not given)	7	5
CCOC(=O)C1=C(N)N2C(=O)C(C)SC2=C(C(=O)OC)C1c1ccccc1OC (stereo not given)	·	69*
CN1CCN(C2=Cc3ccccc3Sc3cc(F)c(F)cc32)CC1	75	94*
O=C(NCc1cccnc1)C1CCCN(Cc2cnn(-c3ccccc3)c2-n2cccc2)C1 (stereo not given)	1	18
Cc1ccc2nc(-c3cccnc3)oc2c1	53*	-4
CCC(C)N1C(=O)C2C(C(=O)Nc3cccc(OC)c3)C3C=CC2(O3)C1C(=O)NC1CCCCC1C (stereo not given)	21	18
CCC(=O)Nc1ccc(-c2nn3c(C)nnc3s2)cc1C	21	-3
CN1c2ccccc2Oc2c(c(=O)n(C)c(=O)n2C)C1c1cccc([N+](=O)[O-])c1 (stereo not given)	12	13
CCCCN(C)CCCNC(=O)c1ccc(N2CCCC2=O)cc1	6	-2
O=C(c1cccs1)N1CCC(c2ccccc2)C1 (stereo not given)	71*	18
Cc1ccc(O)c(-c2cc(-c3ccccc3F)[nH]n2)c1	·	-5
O=C(Cn1cnc2c(nnn2Cc2ccc(F)cc2)c1=O)N1CCCc2ccccc21	16	6
Cc1ccc(N2C(=O)C3C4C=CC(C4)C3C2=O)cc1C (stereo not given)	7	-6
Cc1ccc(-c2noc(CSc3ccccc3)n2)cc1	21	8
O=C(O)Cc1ccc2[nH]c3ccc(CC(=O)O)cc3c2c1	·	17
O=C(c1cccs1)N1CCN(S(=O)(=O)N2CCCCC2)CC1	1	17
CCCCNS(=O)(=O)c1cccc(S(=O)(=O)N2CCCC2)c1	53*	-9
COc1ccccc1NC(=O)CN(c1ccc(C)cc1)S(=O)(=O)c1c(C)n[nH]c1C	19	21
COc1ccc(OCc2nn3c(-c4ccccn4)nnc3s2)cc1	10	8
CN1CCN(C2=Cc3ccccc3Sc3cc(F)c(Cl)cc32)CC1	98	99*
Cc1ccc(-c2cc(-c3cccc(F)c3)n[nH]2)c(O)c1	·	30*
SMILES	eIF2B yeast act	Yeast tox
CCOC(=O)C1=C(N)N2C(=O)C(C)SC2=C(C(=O)OCC)C1c1ccccc1 (stereo not given)	50	-21
COc1ccc(-n2nc(C(=O)Nc3ccc4c(c3)OCO4)c3ccccc3c2=O)c(OC)c1	-17	-33
Cc1cccc(-c2nnc(SCC#N)n2Cc2ccccc2)c1	64*	-15
COc1cccc(CNC(=O)C2CCCN(c3nc4ccccc4o3)C2)c1 (stereo not given)	21	11
CCCOC(=O)c1ccc(Oc2cn[nH]c2-c2ccc(OC)cc2O)cc1	29	60*
Nc1nnc(CSCc2ccc(F)cc2)s1	-40	-7
Cc1ccc(S(=O)(=O)NCCC(=O)O)cc1	35	16
Cc1ccc(-c2nc(=S)c3c(n2CCN2CCOCC2)CC(C)(C)OC3)cc1	·	-12
CCOC(=O)c1c(NC=O)sc2c1CCC2	8	9
CC(C)c1ccc2c(c1)C1(NN=C(c3ccccc3)S1)C(=O)N2 (stereo not given)	-2	7
O=c1cc(O)nc(SC23CC4CC(CC(C4)C2)C3)[nH]1	2	1
CCCc1cc(=O)[nH]c(SCC(=O)c2cc(C)n(C(C)COC)c2C)n1 (stereo not given)	57*	14
Cc1ccc(S(=O)(=O)Nn2c(C)ccc2C)cc1	-16	·
Oc1ccc(Br)cc1-c1cc(-c2ccccc2)n[nH]1	28	80*
C=CCc1c(C)c(C#N)c2nc3ccccc3n2c1NCCN(C)C	95	95*
CCCC(CCC(=O)NC1CCCCC1)C(=O)O (stereo not given)	91*	-6
CCOc1cc(-c2nc(-c3ccc(C)nc3OCC)no2)cc(OCC)c1OCC	56*	·
CCCOc1ccc(N2C(=O)CC(SC(=NCC)Nc3cccc(F)c3)C2=O)cc1 (stereo not given)	53*	-44
CCCCN1C(=O)CN(CCc2ccccc2)C(=O)C1c1ccc(OC)cc1 (stereo not given)	58*	1
COCC(C)n1c(C)cc(C(=O)COC(=O)c2nc3nc(C)cc(C)n3n2)c1C (stereo not given)	-14	15
CCC(=O)Nc1ccccc1C(=O)NC1CCCCC1	·	4
O=C(COc1cccc2ccccc12)Nc1nc2ccccc2[nH]1	·	30*
CCCOC(=O)/C(=C\c1ccc([N+](=O)[O-])o1)NC(=O)c1ccccc1	0	-16
COc1ccccc1/C=N/n1c(C)nnc1-n1nc(C)cc1C	17	7
CN(Cc1ccccc1)C1CC(=O)N(c2ccc(C(=O)O)cc2)C1=O (stereo not given)	-7	-1
COCCCN1C(=O)c2ccc(C(=O)Nc3ccc(OC)cc3)cc2C1=O	·	7
COCC(=O)Nc1ccccc1NC(C)=O	24	4
